Source: ChEMBL document CHEMBL5653622 (Oncotarget, 2016)
pIC50: −log10 of the molar value.

What was measured:
[1] = molecular target: Serine/threonine-protein kinase Sgk1 (Homo sapiens) (UniProt O00141); experiment: Inhibition of human SGK1 assessed as remaining activity at 10 uM in presence of ATP by radiometric kinase assay relative to control
[2] = molecular target: Inhibitor of nuclear factor kappa-B kinase subunit epsilon (Homo sapiens) (UniProt Q14164); experiment: Inhibition of human IKKe assessed as remaining activity at 10 uM in presence of ATP by radiometric kinase assay relative to control
[3] = molecular target: Serine/threonine-protein kinase BRSK1 (Homo sapiens) (UniProt Q8TDC3); experiment: Inhibition of human BRSK1 at 10 uM in presence of ATP by radiometric kinase assay relative to control
[4] = molecular target: RAC-alpha serine/threonine-protein kinase (Homo sapiens) (UniProt P31749); experiment: Inhibition of human PKBa assessed as remaining activity at 10 uM in presence of ATP by radiometric kinase assay relative to control
RAC-alpha serine/threonine-protein kinase (Homo sapiens), sequence (P31749 whole entry): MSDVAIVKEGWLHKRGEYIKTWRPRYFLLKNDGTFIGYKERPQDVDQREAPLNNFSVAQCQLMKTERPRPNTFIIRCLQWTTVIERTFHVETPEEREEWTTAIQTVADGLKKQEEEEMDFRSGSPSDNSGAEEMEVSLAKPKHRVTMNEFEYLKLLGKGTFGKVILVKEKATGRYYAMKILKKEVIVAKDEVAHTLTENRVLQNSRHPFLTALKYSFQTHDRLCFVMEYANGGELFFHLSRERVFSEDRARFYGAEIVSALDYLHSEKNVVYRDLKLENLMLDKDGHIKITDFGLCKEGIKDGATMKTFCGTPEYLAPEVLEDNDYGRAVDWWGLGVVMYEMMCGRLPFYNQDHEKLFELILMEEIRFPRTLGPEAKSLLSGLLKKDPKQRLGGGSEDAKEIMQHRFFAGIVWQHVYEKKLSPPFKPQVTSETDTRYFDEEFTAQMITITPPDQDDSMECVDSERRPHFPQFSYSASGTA

[5] = molecular target: Serine/threonine-protein kinase MARK1 (Homo sapiens) (UniProt Q9P0L2); experiment: Inhibition of human MARK1 assessed as remaining activity at 10 uM in presence of ATP by radiometric kinase assay relative to control
[6] = molecular target: Rho-associated protein kinase 2 (Homo sapiens) (UniProt O75116); experiment: Inhibition of human ROCK2 assessed as remaining activity at 10 uM in presence of ATP by radiometric kinase assay relative to control
[7] = molecular target: Serine/threonine-protein kinase PAK 2 (Homo sapiens) (UniProt Q13177); experiment: Inhibition of human PAK2 assessed as remaining activity at 10 uM in presence of ATP by radiometric kinase assay relative to control
Serine/threonine-protein kinase PAK 2 (Homo sapiens), sequence (Q13177 whole entry): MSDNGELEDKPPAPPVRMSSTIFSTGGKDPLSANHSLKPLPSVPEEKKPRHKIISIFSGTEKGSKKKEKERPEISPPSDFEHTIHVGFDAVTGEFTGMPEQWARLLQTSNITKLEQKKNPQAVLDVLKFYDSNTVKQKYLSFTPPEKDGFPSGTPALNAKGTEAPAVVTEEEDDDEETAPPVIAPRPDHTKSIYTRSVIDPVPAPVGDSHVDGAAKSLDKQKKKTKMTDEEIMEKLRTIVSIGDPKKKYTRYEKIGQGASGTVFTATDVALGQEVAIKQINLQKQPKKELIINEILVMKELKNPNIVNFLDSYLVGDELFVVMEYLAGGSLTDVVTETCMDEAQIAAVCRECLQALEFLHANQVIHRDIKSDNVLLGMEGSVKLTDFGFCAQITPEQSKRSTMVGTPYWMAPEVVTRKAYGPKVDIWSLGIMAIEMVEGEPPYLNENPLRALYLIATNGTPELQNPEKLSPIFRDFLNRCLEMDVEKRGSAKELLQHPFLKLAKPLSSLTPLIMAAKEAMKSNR

[8] = molecular target: Ribosomal protein S6 kinase beta-1 (Homo sapiens) (UniProt P23443); experiment: Inhibition of human S6K1 assessed as remaining activity at 10 uM in presence of ATP by radiometric kinase assay relative to control
[9] = AUC (0 to t) in BALB/C mouse spleen at 10 mg/kg, iv by LC/MS-MS analysis; type: ADME, organism-based
[10] = molecular target: Vascular endothelial growth factor receptor 2 (Homo sapiens, UniProt P35968); experiment: Inhibition of VEGFR2 (unknown origin) by FRET based Z-LYTE kinase assay
[11] = molecular target: SRSF protein kinase 1 (Homo sapiens) (UniProt Q96SB4); experiment: Inhibition of human SRPK1 assessed as remaining activity at 10 uM in presence of ATP by radiometric kinase assay relative to control
[12] = Toxicity in CRTac:Ncr-Fox1 mouse xenografted with human Calu-6 cells assessed as body weight at 150 mg/kg, po administered for 3 days in presence of gemcitabine relative to control; type: organism-based; details: in vivo, 72 h, time 3 day
[13] = molecular target: Mitogen-activated protein kinase kinase kinase 9 (Homo sapiens) (UniProt P80192); experiment: Inhibition of human MLK1 assessed as remaining activity at 10 uM in presence of ATP by radiometric kinase assay relative to control
[14] = molecular target: Protein kinase C alpha type (Homo sapiens) (UniProt P17252); experiment: Inhibition of human PKCa assessed as remaining activity at 10 uM in presence of ATP by radiometric kinase assay relative to control
[15] = molecular target: Dual specificity tyrosine-phosphorylation-regulated kinase 2 (Homo sapiens) (UniProt Q92630); experiment: Inhibition of human DYRK2 assessed as remaining activity at 10 uM in presence of ATP by radiometric kinase assay relative to control
[16] = molecular target: Serine/threonine-protein kinase D1 (Homo sapiens, UniProt Q15139); experiment: Inhibition of PRKD1 (unknown origin) by 33P radiometric kinase assay
Serine/threonine-protein kinase D1, sequence (Q15139 whole entry): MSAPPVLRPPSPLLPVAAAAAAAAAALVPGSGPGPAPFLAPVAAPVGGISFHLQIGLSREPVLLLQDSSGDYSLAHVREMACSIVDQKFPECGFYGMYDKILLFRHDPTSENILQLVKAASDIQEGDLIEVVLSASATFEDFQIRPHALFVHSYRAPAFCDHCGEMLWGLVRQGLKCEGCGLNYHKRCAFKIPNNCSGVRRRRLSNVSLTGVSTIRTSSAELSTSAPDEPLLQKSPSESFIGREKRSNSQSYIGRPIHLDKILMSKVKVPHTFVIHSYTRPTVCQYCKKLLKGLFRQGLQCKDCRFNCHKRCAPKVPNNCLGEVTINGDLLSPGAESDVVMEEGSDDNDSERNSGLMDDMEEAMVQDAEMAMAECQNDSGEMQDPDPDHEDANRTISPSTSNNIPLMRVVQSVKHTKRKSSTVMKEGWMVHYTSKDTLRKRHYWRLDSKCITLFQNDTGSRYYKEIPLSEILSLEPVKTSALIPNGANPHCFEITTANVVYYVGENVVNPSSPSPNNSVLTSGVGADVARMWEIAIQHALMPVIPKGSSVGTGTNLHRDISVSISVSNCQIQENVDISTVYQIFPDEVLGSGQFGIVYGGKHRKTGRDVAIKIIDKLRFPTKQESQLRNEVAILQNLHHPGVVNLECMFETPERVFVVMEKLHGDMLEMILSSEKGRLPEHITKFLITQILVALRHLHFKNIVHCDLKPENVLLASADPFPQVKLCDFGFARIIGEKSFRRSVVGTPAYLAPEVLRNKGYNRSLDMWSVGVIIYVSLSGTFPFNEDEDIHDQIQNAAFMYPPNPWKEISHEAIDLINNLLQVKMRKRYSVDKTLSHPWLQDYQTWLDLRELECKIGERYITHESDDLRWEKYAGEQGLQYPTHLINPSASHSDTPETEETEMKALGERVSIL

[17] = molecular target: Fibroblast growth factor receptor 1 (Homo sapiens) (UniProt P11362); experiment: Inhibition of human FGF-R1 assessed as remaining activity at 10 uM in presence of ATP by radiometric kinase assay relative to control
Fibroblast growth factor receptor 1 (Homo sapiens), sequence (P11362 22-822 limits assumed): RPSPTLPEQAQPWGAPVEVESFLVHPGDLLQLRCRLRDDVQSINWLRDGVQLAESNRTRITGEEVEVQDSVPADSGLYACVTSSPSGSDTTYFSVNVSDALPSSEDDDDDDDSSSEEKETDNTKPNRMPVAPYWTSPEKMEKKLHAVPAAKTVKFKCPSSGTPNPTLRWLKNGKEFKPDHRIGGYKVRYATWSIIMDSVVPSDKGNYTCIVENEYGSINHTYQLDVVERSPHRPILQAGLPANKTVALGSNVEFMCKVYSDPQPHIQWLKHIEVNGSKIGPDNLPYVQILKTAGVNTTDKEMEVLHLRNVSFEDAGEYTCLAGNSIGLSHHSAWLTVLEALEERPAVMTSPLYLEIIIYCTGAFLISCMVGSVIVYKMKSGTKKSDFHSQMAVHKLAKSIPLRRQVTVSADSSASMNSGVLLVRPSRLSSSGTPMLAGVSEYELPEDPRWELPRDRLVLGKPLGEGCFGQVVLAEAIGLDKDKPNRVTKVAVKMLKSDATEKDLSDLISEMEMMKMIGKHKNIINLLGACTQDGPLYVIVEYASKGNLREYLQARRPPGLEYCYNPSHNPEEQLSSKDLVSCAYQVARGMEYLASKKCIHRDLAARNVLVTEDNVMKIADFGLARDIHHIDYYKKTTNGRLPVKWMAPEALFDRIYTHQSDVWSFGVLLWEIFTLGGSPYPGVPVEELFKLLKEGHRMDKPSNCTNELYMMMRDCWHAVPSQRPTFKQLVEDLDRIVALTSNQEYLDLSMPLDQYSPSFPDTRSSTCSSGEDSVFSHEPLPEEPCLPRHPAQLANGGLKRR

[18] = molecular target: Tyrosine-protein kinase JAK2 (Homo sapiens) (UniProt O60674); experiment: Inhibition of human JAK2 assessed as remaining activity at 10 uM in presence of ATP by radiometric kinase assay relative to control
Tyrosine-protein kinase JAK2 (Homo sapiens), sequence (O60674 whole entry): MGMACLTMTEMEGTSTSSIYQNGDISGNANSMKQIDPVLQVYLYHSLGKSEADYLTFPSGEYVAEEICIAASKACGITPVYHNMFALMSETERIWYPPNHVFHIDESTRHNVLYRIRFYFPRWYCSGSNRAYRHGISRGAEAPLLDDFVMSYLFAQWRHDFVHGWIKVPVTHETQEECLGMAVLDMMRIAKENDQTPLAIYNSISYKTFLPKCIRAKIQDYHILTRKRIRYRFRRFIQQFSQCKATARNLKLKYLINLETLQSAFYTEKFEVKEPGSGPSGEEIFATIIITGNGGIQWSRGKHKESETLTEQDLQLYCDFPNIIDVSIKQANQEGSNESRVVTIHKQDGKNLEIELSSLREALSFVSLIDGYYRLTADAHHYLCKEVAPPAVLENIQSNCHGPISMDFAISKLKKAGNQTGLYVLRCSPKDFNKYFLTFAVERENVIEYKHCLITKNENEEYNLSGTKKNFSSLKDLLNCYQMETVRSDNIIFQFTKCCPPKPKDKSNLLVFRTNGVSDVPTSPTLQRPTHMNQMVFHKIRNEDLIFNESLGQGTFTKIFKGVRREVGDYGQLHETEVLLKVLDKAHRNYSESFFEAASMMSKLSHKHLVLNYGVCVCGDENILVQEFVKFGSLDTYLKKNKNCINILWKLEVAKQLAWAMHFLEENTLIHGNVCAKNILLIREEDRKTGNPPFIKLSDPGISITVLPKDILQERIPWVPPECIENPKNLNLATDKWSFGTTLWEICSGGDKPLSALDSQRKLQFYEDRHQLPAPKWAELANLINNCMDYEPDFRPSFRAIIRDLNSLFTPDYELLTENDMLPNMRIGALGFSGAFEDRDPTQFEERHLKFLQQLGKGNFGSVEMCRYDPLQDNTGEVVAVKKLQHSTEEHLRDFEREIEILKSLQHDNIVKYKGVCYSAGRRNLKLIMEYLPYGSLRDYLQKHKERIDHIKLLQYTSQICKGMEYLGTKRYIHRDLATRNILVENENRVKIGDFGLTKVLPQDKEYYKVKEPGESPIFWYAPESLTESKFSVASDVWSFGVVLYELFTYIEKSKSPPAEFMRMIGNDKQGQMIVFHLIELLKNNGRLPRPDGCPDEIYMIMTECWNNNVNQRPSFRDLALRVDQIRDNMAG

[19] = molecular target: Tyrosine-protein kinase SYK (Homo sapiens) (UniProt P43405); experiment: Inhibition of human SYK assessed as remaining activity at 10 uM in presence of ATP by radiometric kinase assay relative to control
[20] = Toxicity in Emu-Myc driven transgenic mouse transplant model of B-cell lymphoma assessed as reduction in weight of the inguinal lymph nodes at 150 mg/kg, po administered for 9 days; type: organism-based; details: in vivo, 216 h, time 9 day
[21] = Half life in BALB/C mouse spleen at 10 mg/kg, po by LC/MS-MS analysis; type: ADME, organism-based
Outline: (§1)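 Female BALB/c mice received a single bolus of 10mg/kg, either i.v. or p.o. The oral vehicle was DPTW (10% DMSO, 20% PEG400, 5% Tween 80, 65% water). Plasma and spleen homogenates were extracted with methanol containing internal standards. Drug levels were measured by LC/MS-MS, and pharmacokinetic parameters were calculated from the concentration-time profiles.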

[22] = Half life in BALB/C mouse spleen at 10 mg/kg, iv by LC/MS-MS analysis; type: ADME, organism-based; outline: as §1
[23] = AUC (0 to infinity) in BALB/C mouse spleen at 10 mg/kg, iv by LC/MS-MS analysis; type: ADME, organism-based
[24] = organism: Homo sapiens; experiment: Inhibition of human VEG-FR assessed as remaining activity at 10 uM in presence of ATP by radiometric kinase assay relative to control
[25] = molecular target: NUAK family SNF1-like kinase 1 (Homo sapiens, UniProt O60285); experiment: Inhibition of human NUAK1 by FRET based Z-LYTE kinase assay
[26] = molecular target: NUAK family SNF1-like kinase 1 (Homo sapiens) (UniProt O60285); experiment: Inhibition of human NUAK1 assessed as remaining activity at 10 uM in presence of ATP by radiometric kinase assay relative to control
[27] = molecular target: MAP/microtubule affinity-regulating kinase 3 (Homo sapiens, UniProt P27448); experiment: Inhibition of human MARK3 at 10 uM in presence of ATP by radiometric kinase assay relative to control
[28] = molecular target: Tyrosine-protein kinase BTK (Homo sapiens) (UniProt Q06187); experiment: Inhibition of human BTK assessed as remaining activity at 10 uM in presence of ATP by radiometric kinase assay relative to control
Tyrosine-protein kinase BTK (Homo sapiens), sequence (Q06187 whole entry): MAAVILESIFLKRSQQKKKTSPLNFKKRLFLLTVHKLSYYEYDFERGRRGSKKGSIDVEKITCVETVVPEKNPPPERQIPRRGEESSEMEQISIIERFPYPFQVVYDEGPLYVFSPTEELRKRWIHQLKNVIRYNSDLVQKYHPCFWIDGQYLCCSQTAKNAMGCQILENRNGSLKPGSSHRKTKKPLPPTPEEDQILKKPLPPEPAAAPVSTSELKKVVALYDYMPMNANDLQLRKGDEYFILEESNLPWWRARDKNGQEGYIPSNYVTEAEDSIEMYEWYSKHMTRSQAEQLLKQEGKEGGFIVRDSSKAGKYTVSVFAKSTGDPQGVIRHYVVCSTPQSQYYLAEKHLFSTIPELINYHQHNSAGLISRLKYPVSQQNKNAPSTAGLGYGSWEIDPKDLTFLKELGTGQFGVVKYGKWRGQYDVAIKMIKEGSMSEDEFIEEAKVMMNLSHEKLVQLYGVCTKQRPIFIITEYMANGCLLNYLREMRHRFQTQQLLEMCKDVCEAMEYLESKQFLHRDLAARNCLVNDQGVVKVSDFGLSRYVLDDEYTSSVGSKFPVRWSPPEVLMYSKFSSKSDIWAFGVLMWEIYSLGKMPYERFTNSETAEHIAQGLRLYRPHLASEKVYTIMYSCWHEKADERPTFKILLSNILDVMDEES

[29] = molecular target: Serine/threonine-protein kinase 16 (Homo sapiens) (UniProt O75716); experiment: Inhibition of human MPSK1 assessed as remaining activity at 10 uM in presence of ATP by radiometric kinase assay relative to control
[30] = molecular target: Casein kinase I (Homo sapiens) (UniProt Q9HCP0+P78368+P48730+P49674+P48729); experiment: Inhibition of human CK1 assessed as remaining activity at 10 uM in presence of ATP by radiometric kinase assay relative to control; type: protein assay

Serine/threonine-protein kinase Sgk1 (Homo sapiens), sequence (O00141 whole entry): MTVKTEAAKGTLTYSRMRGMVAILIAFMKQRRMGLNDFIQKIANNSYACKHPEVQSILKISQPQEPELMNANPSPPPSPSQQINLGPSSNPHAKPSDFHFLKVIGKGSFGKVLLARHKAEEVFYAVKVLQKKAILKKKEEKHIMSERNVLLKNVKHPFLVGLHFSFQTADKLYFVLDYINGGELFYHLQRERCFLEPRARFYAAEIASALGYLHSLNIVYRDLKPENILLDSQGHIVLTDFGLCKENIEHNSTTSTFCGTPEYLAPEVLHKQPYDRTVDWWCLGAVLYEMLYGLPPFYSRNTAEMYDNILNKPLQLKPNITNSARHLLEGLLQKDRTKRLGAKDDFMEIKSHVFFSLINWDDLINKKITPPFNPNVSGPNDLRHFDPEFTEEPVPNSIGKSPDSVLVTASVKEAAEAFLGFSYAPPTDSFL

Compound: N#Cc1cnc(Nc2cc(NC[C@H]3CNCCO3)c(C(F)(F)F)cn2)cn1 [SRA-737]
- Activity [1]: 87%
- Activity [2]: 102%
- inhibition [3]: 88%
- Activity [4]: 93%
- Activity [5]: 43%
- Activity [6]: 95%
- Activity [7]: 96%
- Activity [8]: 52%
- AUC(0-t) [9]: 262 µM·h
- pIC50 [10]: 5.68
- Activity [11]: 82%
- Activity [12]: 98%
- Activity [13]: 75%
- Activity [14]: 82%
- Activity [15]: 61%
- pIC50 [16]: 6.53
- Activity [17]: 33%
- Activity [18]: 37%
- Activity [19]: 84%
- Activity [20]: Toxic
- half-life [21]: 3.11 h
- half-life [22]: 2.76 h
- AUC(0-inf) [23]: 262 µM·h
- Activity [24]: 13%
- pIC50 [25]: 6.15
- Activity [26]: 6%
- inhibition [27]: 87%
- Activity [28]: 72%
- Activity [29]: 122%
- Activity [30]: 85%
